Data reported in ChEMBL document CHEMBL1795318, “Development of tetrahydroisoquinoline-based hydroxamic acid derivatives: potent histone deacetylase inhibitors with marked in vitro and in vivo antitumor activities” (J Med Chem, 2011).
Calls of active or inactive are those of the source. No cut-off for these calls is given here.

Tests used:
A549 = assay: Cytotoxicity against human A549 cells after 48 hrs by MTT assay; format: functional, cell-based; conditions: A549, 48 h
Method in brief: (§1)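 Cells kept in RPMI1640 with 10% FBS, 37 °C, 5% CO₂; seeded day before dosing, grown ≥4 h, treated with a concentration series for 48 h. MTT 0.5% solution added, 4 h further; formazan dissolved in DMSO 15 min, absorbance at 570 nm. Mean of three experiments.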

MDA-MB-231 [1] = assay: Cytotoxicity against human MDA-MB-231 cells after 48 hrs by MTT assay; format: functional, cell-based; conditions: MDA-MB-231, 48 h
HeLa = assay: Cytotoxicity against human HeLa cells after 48 hrs by MTT assay; format: functional, cell-based
K562 = assay: Cytotoxicity against human K562 cells after 48 hrs by MTT assay; format: functional, cell-based; conditions: K562, 48 h
NB-4 = assay: Cytotoxicity against human NB4 cells after 48 hrs by MTT assay; format: functional, cell-based; conditions: NB-4, 48 h
HL-60 = assay: Cytotoxicity against human HL60 cells after 48 hrs by MTT assay; format: functional, cell-based; conditions: HL-60, 48 h
[2] = Cytotoxicity against human ES2 cells after 48 hrs by MTT assay; format: functional, cell-based; conditions: ES-2, 48 h
[3] = Cytotoxicity against human fibroblasts after 48 hrs by MTT assay; format: cell-based; conditions: fibroblast; method in brief: as §1
MDA-MB-231 [4] = assay: Antitumor activity against human MDA-MB-231 cells xenografted in athymic nude mouse assessed as tumor growth inhibition at 90 mg/kg, ip qd for 21 days; format: functional; conditions: route intraperitoneal
Mus musculus [5] = assay: Toxicity in human MDA-MB-231 cells xenografted athymic nude mouse assessed as change in body weight at 90 mg/kg, ip qd for 21 days; format: organism-based; design: dose 90 mg/kg, route intraperitoneal; conditions: in vivo, 504 h
Mus musculus [6] = assay: Toxicity in human MDA-MB-231 cells xenografted athymic nude mouse assessed as signs of toxicity at 90 mg/kg, ip qd for 21 days; format: organism-based; design: dose 90 mg/kg, route intraperitoneal; conditions: in vivo, 504 h
MDA-MB-231 [7] = assay: Antitumor activity against human MDA-MB-231 cells xenografted in athymic nude mouse assessed as tumor growth delay at 90 mg/kg, ip qd for 21 days; format: functional, organism-based; design: dose 90 mg/kg
Histone deacetylase = assay: Inhibition of HDAC in human HeLa cell nuclear extract after 30 mins by fluorescence microplate reader; format: protein assay
[8] = target: T1, Protein deacetylase HDAC6 (Homo sapiens, UniProt Q9UBN7); assay: Inhibition of HDAC6 in human HeLa cell nuclear extract after 30 mins by fluorescence microplate reader
T1 sequence (Q9UBN7 whole entry): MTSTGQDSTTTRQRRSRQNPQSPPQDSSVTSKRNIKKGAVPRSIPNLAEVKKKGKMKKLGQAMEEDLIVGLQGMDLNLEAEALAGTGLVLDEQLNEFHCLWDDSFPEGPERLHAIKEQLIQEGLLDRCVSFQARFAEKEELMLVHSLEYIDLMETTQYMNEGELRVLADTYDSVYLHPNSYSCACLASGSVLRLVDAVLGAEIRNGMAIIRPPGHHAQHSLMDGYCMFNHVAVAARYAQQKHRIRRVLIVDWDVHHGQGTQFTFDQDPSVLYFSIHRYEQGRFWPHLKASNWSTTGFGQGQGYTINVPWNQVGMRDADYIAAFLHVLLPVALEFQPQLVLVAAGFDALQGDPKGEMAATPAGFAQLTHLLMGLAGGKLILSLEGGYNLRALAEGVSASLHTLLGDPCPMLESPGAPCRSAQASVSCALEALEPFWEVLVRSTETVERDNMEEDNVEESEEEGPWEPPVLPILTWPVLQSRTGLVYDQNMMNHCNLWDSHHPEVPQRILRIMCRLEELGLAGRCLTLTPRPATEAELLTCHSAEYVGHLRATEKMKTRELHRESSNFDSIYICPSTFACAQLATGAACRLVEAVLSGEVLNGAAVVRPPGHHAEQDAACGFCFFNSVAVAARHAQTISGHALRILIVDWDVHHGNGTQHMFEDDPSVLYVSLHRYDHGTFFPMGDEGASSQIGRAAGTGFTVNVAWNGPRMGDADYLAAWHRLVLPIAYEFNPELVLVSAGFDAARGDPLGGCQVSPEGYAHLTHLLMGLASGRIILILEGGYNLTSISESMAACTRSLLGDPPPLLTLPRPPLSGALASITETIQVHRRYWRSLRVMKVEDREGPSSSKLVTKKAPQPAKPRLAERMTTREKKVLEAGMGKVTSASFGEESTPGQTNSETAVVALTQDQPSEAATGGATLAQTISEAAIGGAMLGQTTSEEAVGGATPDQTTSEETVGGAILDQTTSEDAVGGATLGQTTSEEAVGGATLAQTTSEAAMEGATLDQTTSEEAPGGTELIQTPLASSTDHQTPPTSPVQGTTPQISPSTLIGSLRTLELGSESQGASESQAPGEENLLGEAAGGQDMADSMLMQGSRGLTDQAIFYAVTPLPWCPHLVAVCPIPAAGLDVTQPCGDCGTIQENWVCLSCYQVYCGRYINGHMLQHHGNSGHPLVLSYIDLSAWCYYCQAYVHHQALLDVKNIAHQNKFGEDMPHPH

MDA-MB-231 [9] = assay: Cell cycle arrest in human MDA-MB-231 cells assessed as accumulation at G1 phase at 0.5 uM after 48 hrs by flow cytometry analysis; format: functional, cell-based
MDA-MB-231 [10] = assay: Cell cycle arrest in human MDA-MB-231 cells assessed as accumulation at G2 phase at 2 to 5 uM after 48 hrs by flow cytometry analysis; format: functional, cell-based
Histone deacetylase 8 = target: T2, Histone deacetylase 8 (Homo sapiens, UniProt Q9BY41); assay: Inhibition of HDAC8 after 30 mins by fluorescence microplate reader
T2 sequence (Q9BY41 whole entry): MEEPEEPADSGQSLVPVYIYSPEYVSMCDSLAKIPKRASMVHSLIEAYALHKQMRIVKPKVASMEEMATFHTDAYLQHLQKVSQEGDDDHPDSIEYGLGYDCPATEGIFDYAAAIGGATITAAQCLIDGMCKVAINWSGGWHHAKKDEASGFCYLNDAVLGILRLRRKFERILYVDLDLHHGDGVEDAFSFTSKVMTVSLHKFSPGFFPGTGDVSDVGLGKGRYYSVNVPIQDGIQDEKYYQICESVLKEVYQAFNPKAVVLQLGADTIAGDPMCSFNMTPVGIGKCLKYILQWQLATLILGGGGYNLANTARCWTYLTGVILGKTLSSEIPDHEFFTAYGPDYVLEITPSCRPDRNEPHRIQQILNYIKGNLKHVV
Method in brief: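 HDAC8 mixed with compound at various concentrations, fluorogenic substrate added, 37 °C for 30 min; stopped with developer containing trypsin and TSA. Fluorescence read after 20 min (ex 390/em 460 nm); inhibition relative to control wells, IC50 by regression of concentration/inhibition data; mean ± SD of at least three determinations.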

Row | IC50 (Histone deacetylase) [nM] | IC50 [8] [nM] | IC50 (Histone deacetylase 8) [nM] | Compound | IC50 (A549) [nM] | IC50 (MDA-MB-231 [1]) [nM] | IC50 (HeLa) [nM] | IC50 (K562) [nM] | IC50 (NB-4) [nM] | IC50 (HL-60) [nM] | IC50 [2] [nM] | Activity [3] | T/C (MDA-MB-231 [4]) [%] | Activity (Mus musculus [5]) | Activity (Mus musculus [6]) | Activity (MDA-MB-231 [7]) | Activity (MDA-MB-231 [9]) | Activity (MDA-MB-231 [10])
1 | 58 | 47 | 139 | CC[C@H](C)[C@H](NC(=O)OC(C)(C)C)C(=O)N1Cc2cc(OCC(=O)NO)ccc2C[C@H]1C(=O)Nc1ccc(OC)cc1 | 940 | 790 | 37100 | 1470 | 1500 | 47600 | 5000 | Toxic | 63 | Non-toxic | Non-toxic | Active | Active | Active
2 |  |  |  | O=C(CCCCCCC(=O)Nc1ccccc1)NO [VORINOSTAT] | 740 |  |  |  |  |  |  |  |  | Non-toxic | Non-toxic | Active |  | 
